Common to all, as to format: cell-based
Data set [1] has as its target human CB2 receptors (Homo sapiens, UniProt P34972).
Data set [2] concerns osteoclast (OCL) formation. Put plainly: osteoclast. To be noted: mouse bone marrow mononuclear cells, RANKL plus MCSF. The gist of the method:
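Test compound was given at concentrations including 0.1, 1 and 5 μM, alongside a vehicle control. The read-out was inhibition of osteoclastogenesis, expressed as percent suppression of osteoclast formation. Each experiment was run in triplicate, and data were reported as means ± standard deviation.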

A short description of data set [3]: cytotoxicity assay. To be noted: 5 μM.

SMILES strings stand for the structures. Where two headings read alike, the source gives them in different places.

Chain of human CB2 receptors (P34972 whole entry): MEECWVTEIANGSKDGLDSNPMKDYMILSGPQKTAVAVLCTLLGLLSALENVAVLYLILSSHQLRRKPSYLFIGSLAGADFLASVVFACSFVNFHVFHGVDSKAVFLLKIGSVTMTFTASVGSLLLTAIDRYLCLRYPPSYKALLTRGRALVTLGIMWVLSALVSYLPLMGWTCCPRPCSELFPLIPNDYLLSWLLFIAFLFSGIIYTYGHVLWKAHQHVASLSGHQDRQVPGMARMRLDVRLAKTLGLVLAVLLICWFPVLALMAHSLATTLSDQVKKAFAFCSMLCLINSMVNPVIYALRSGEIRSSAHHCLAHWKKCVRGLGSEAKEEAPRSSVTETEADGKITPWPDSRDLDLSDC

For `COc1ccc(S(=O)(=O)N(Cc2ccc(N3CCCCC3)cc2)c2ccccc2)cc1` [Compound 47], the “functional behaviour at CB2 receptor” value in data set [1] (based on LANCE signal change) is reported as “behaved as CB2 receptor inverse agonists”.
Regarding `CCN(CC)c1ccc(CN(c2ccccc2)S(=O)(=O)c2ccc(OC)cc2)cc1` [Compound 39], in data set [1] (based on LANCE signal change), the “functional behaviour at CB2 receptor” value was “behaved as CB2 receptor inverse agonists”. In data set [2], the “inhibition of osteoclastogenesis (in words)” value was “great inhibition of osteoclastogenesis”.
Taken in the same sequence, the figures for `CCN(CC)c1ccc(CN(c2ncc(C)s2)S(=O)(=O)c2ccc(OC)cc2)cc1` [Compound 45] were “behaved as CB2 receptor inverse agonists” and “great inhibition of osteoclastogenesis”.
As for `CCN(CC)c1ccc(CN(c2ccccc2)S(=O)(=O)c2ccc(C)cc2)cc1` [Compound 34], the cytotoxic effects result in data set [3] is on record as “without showing any cytotoxic effects”. Besides, the “functional behaviour at CB2 receptor” value in data set [1] is “behaved as CB2 receptor inverse agonists”. Further, in data set [2], the “inhibition of osteoclastogenesis (in words)” value is “great inhibition of osteoclastogenesis”.

The values above are taken from article PMC3979583 (ACS medicinal chemistry letters, 2013).
